An excerpt weighted towards active compounds, which were near 2.6% of everything screened.
esBAF inh: Bmi1 luciferase reporter increase in mESCs, primary screen, esBAF inhibitor project, mouse ES cells, Bmi1 luciferase knock-in, single point. hit rate 2% among 350,000. reporter increase, % at 12.5 µM. 24 h; 100% = twice the neutral-well signal; in the data active = activation above about 40%;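 note: 0% = median of the plate's neutral control wells and 100% = double that signal; a rise in the Bmi1 reporter signal indicates esBAF inhibition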
ASAP1 inh: inhibitors of human ASAP1 ArfGAP activity, primary screen, biochemical, fluorescence polarization; AID 624377, 2012; inhibition, % at 16.5 µM; Arf-GAP with SH3 domain, ANK repeat and PH domain-containing protein 1 (Homo sapiens), …; hit rate 0.19% among 360,000; ASAP1-stimulated ARF1 GTP hydrolysis, GDP FP detection; in the data active = inhibition above about 25%;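 note: 0% = vehicle with enzyme and substrate and 100% = no enzyme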
ARFGAP1 inhibitor: inhibitors of rat ARFGAP1 GAP activity, primary screen, biochemical, fluorescence polarization, GDP tracer; ADP-ribosylation factor GTPase-activating protein 1 (Rattus norvegicus), Q62848; Arfgap1-stimulated ARF1 GTP hydrolysis, GDP FP detection; inhibition, % at 16.5 µM; hit rate 0.26% among 360,000;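 active = inhibition above a per-plate limit, mean inhibition of low control wells plus 3 SD, cut at about 25% in these data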;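 note: 0% = DMSO wells with enzyme and 100% = wells lacking Arfgap1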
Target sequence (Q62848 1-136 limits assumed): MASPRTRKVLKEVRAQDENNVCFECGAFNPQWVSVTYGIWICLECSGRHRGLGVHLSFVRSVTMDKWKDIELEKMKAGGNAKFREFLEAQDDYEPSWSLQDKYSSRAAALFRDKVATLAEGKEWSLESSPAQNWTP
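Assay system: Rat Arfgap1 GAP domain (His6, aa 1-136), purified enzyme | Buffer or medium: HEPES 25 mM pH 7.5, NaCl 150 mM, MgCl2, DTT | Schedule: GTP hydrolysis reaction 2 h at 25 °C | Signal: FP of antibody-bound GDP Alexa 633 tracer, ex 620/em 688 nm | Measure: Percent inhibition of Arfgap1-stimulated GTP hydrolysis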
SMARCA2 activ: SMARCA2 (BRM) function activators, primary screen, cell-based, luminescence, high throughput; MG213 cells, MMTV-luciferase reporter, dexamethasone, overnight; hit rate 1% among 370,000; AID 652017, 2013; activation, % at 9.1 µM; in the data active = activation above about 7.8%;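 note: 0% = vehicle wells and 100% = reference activator wells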
ARFGAP1 inh conf: ARFGAP1 inhibitor hit confirmation, biochemical, fluorescence polarization, triplicate; shares compounds with ARFGAP1 inhibitor; ARFGAP1-stimulated ARF1 GTP hydrolysis, GDP tracer FP; inhibition, % at 16.5 µM; hit rate 30% among 890; AID 651608, 2012;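 active = average inhibition over triplicates above the hit cutoff set in the earlier primary screen, cut at about 25% in these data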;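 note: 0% = Arfgap1 plus ARF1-GTP with DMSO and 100% = wells lacking Arfgap1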
Target sequence (Q62848 whole entry, looked up): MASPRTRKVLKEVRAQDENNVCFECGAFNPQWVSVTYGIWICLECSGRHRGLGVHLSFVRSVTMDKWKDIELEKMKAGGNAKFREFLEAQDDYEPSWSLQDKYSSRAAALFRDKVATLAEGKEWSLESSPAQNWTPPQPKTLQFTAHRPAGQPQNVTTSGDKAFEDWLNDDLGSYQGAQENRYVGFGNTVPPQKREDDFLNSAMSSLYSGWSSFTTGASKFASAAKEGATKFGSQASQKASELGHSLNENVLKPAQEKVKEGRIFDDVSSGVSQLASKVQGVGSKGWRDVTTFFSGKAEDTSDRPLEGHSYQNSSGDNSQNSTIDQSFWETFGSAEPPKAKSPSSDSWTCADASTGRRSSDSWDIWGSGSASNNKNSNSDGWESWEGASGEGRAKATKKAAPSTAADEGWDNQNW
An asterisk follows results filed as active; · = not tested or not shown.

SMILES | esBAF inh | ASAP1 inh | ARFGAP1 inhibitor | SMARCA2 activ | ARFGAP1 inh conf
COc1ccc(-n2nc(C)cc2Nc2ccccc2C(=O)O)cc1 | · | -6 | 25* | -4 | 0
CCCNC(=O)N[C@H]1CC[C@H](CCn2cc(C3CCCC3)nn2)O[C@H]1CO | 0 | · | · | · | ·
CC(C(=O)N1CCCCC1)N(C)CC(=O)Nc1ccc(F)c(F)c1F (stereo not drawn) | -4 | 0 | 26* | -3 | 5
CCCNC(=O)[C@@H]1[C@@H](CO)[C@@H]2Cn3c(ccc(-c4cccc(F)c4)c3=O)[C@@H]2N1C(C)=O | 2 | · | · | · | ·
CCCc1cc(=O)[nH]c(SCC(=O)N2CCN(S(=O)(=O)c3ccc4ccccc4c3)CC2)n1 | · | 7 | 25* | -4 | -2
COc1ccc(O)c(/C=N/Nc2nc(Nc3ccccc3)nc(-n3nc(C)cc3C)n2)c1 | · | 11 | 39* | 3 | 18
O=C(Nc1cc([N+](=O)[O-])ccc1Cl)c1cccnc1 | -6 | -10 | 25* | -5 | 4
O=C(NCc1ccccc1Cl)c1ccc(NC2=NC3CS(=O)(=O)CC3S2)cc1 (stereo not drawn) | -9 | 9 | 27* | -2 | 0
C[C@@H]1CCCCO[C@@H](CN(C)S(=O)(=O)c2ccc(Cl)cc2)[C@H](C)CN([C@@H](C)CO)C(=O)c2cc(NS(=O)(=O)c3cccs3)ccc2O1 | 8 | · | · | · | ·
COc1cc(/C=N/NC(=O)c2cc(-c3cccc(Br)c3)nc3ccccc23)cc(OC)c1O | · | 6 | 27* | -4 | 7
COc1ccc(OCc2cc(C(=O)N(C)Cc3nccn3C)no2)c2ccccc12 | 0 | 11 | 0 | 0 | ·
C[C@H]1CCCCO[C@@H](CN(C)Cc2ccccc2)[C@@H](C)CN([C@@H](C)CO)C(=O)c2cc(NS(=O)(=O)c3cn(C)cn3)ccc2O1 | -5 | · | · | · | ·
O=C1NC(c2ccccc2)=C(c2nc3ccccc3s2)C(c2ccc(F)cc2)N1 (stereo not drawn) | · | 11 | 32* | -3 | 2
N#Cc1c(N)nc2c(c1N)CC(COc1ccccc1)O2 (stereo not drawn) | · | -11 | -6 | 6 | ·
C[C@@H]1CN([C@@H](C)CO)C(=O)c2cc(-c3ccc(C(=O)N(C)C)cc3)cnc2O[C@@H]1CN(C)C(=O)C1CC1 | 4 | · | · | · | ·
O=C(O)CCC(=O)Nc1cccc(C(=O)Nc2cccc(Cl)c2)c1 | -4 | 4 | 63* | -1 | 0
O=C(Nc1ccc(CN2CCOCC2)cc1)c1ccc(-c2cccc(Cl)c2)o1 | 9 | 14 | 32* | -5 | 27*
Oc1ccc2ccccc2c1CNc1ccc2ccccc2c1 | · | 19 | 30* | -1 | 11
COc1cc(OC)c(OC)cc1/C=N/Nc1nc2ccccc2[nH]1 | · | 14 | 6 | -3 | ·
O=CN1N=C(c2ccccc2)CC1c1ccccc1[N+](=O)[O-] (stereo not drawn) | · | -6 | 16 | 2 | ·
COc1ccc(NC(=O)N(C)C[C@H]2Oc3ccc(N(C)C)cc3C(=O)N([C@H](C)CO)C[C@@H]2C)cc1 | -2 | · | · | · | ·
COc1ccc(OC)c(-n2nnnc2SCC(=O)Nc2ccc3c(c2)OCCO3)c1 | 8 | 11 | 49* | -3 | 45*
Cc1cc(NC(=O)c2c(F)cccc2Cl)no1 | · | 1 | -3 | 0 | ·
CN(Cc1ccccc1)C(=O)CN1CCN(S(=O)(=O)c2ccccc2F)CC1 | 7 | -2 | 36* | 6 | 5
CC(=O)N(C)C[C@@H]1Oc2cc(/C=C/c3ccccc3)ccc2S(=O)(=O)N([C@@H](C)CO)C[C@H]1C | 0 | · | · | · | ·
SMILES | esBAF inh | ASAP1 inh | ARFGAP1 inhibitor | SMARCA2 activ | ARFGAP1 inh conf
CCOC(=O)C(C)(C)N(Cc1cccc(C)c1)S(=O)(=O)c1cccc([N+](=O)[O-])c1 | · | -11 | 35* | -1 | 1
COc1ccc(Br)c(C(=O)OCc2cc(=O)oc3cc(C)ccc23)c1 | 24 | 13 | 2 | -1 | ·
Cc1ccc(NC(=O)c2ccccc2OCC(=O)c2ccccc2)cc1 | 17 | 2 | 0 | -3 | ·
CCOc1ccccc1C(=O)N(CN1CCCC1=O)c1cccc(Cl)c1 | · | 13 | 38* | 5 | 7
CCn1nc(NC(=O)c2cccnc2)c2cc3ccccc3nc21 | 2 | 9 | 27* | 3 | 8
CCOc1cc(/C=C/C(=O)Nc2ccc(C(=O)NCCN(CC)CC)cc2)ccc1OCC(C)C | · | 22 | 28* | 0 | 26*
CCOc1cc(/C=N/n2c(C)nnc2C)ccc1O | · | 5 | 28* | -2 | 7
O=C(COC(=O)CNC(=O)c1ccc(Cl)cc1Cl)NC1CCCCC1 | · | 0 | 27* | 0 | 1
COc1ccc(-n2ncc3c(NCC(C)C)ncnc32)cc1 | · | -12 | -1 | 5 | ·
COc1ccccc1NC(=O)N[C@@H]1CC[C@@H](CCNC(=O)c2ccc3c(c2)OCO3)O[C@@H]1CO | 1 | · | · | · | ·
Cc1sc2ncnc(N3CCC(C(=O)NCC(=O)Nc4ccc(F)c(F)c4)CC3)c2c1C | · | -14 | 25* | -4 | 1
N#C[C@H]1[C@H](c2ccc(-c3cccnc3)cc2)[C@@H](CO)N1C(=O)C1CC1 | -1 | · | · | · | ·
COC(=O)C[C@@H]1CC[C@@H]2[C@H](COc3ccc(NC(=O)Nc4cc(C)cc(C)c4)cc3C(=O)N2C)O1 | -4 | · | · | · | ·
CCC(CC)c1nnc(NC(=O)c2cccc(S(=O)(=O)N3CCOCC3)c2)s1 | -5 | -3 | 28* | 1 | -4
Cc1ccc(C(C)(C)NC(=O)C2CCC(=O)N(CCCN3CCOCC3)C2)cc1 (stereo not drawn) | 1 | -2 | 14 | -4 | ·
CCCNC(=O)C[C@H]1C[C@H]2c3cc(NC(=O)COC)ccc3O[C@H]2[C@@H](CO)O1 | 5 | · | · | · | ·
COc1ccc(CN(C)C[C@H]2OCCCC[C@@H](C)Oc3ccc(NC(=O)NC4CCCCC4)cc3C(=O)N([C@@H](C)CO)C[C@@H]2C)cc1 | 4 | · | · | · | ·
Cc1c(C(=O)Nc2ccc(F)cc2)nnn1-c1cccc(C(F)(F)F)c1 | -3 | 4 | -9 | -6 | ·
CC(C)NC(=O)Nc1ccc2c(c1)CC(=O)N([C@@H](C)CO)C[C@@H](C)[C@@H](CN(C)C(=O)Nc1cccc3ccccc13)O2 | -7 | · | · | · | ·
COc1ccc(-n2nc(C(=O)NCC(=O)NC(C)C)c3ccccc3c2=O)cc1Cl | -2 | 12 | 7 | -2 | ·
O=C(CSc1ncn[nH]1)NCc1ccccc1Cl | 5 | -3 | 25* | 0 | -2
Cc1c(C)n(-c2ccccc2)c2ncnc(NCCN(C)C)c12 | -12 | 11 | 25* | 0 | -4
Cc1ccc(S(=O)(=O)N(Cc2ccccc2F)C(=O)N2CCN(C)CC2)cc1 | · | -3 | 29* | -4 | 6
Cc1sc2nc(SCC(=O)N3CC(C)OC(C)C3)n(C)c(=O)c2c1C (stereo not drawn) | 5 | -2 | 26* | -1 | -2

High-throughput results from PubChem.
